# Reference: ChEMBL document CHEMBL3526002, “Tissue distribution and identification of radioactivity components at elimination phase after oral administration of [¹⁴C]CS-1036, an α-amylase inhibitor, to rats” (Drug Metab Dispos, 2013)
# Key:
# Conditions in all cases: in vivo; call rule not given here
# Pancreas [1] = experiment: Drug uptake in albino F344/DuCrlCrlj rat pancreas assessed as ng equivalent of CS-1036 at 5 mg/kg, po after 4 hrs by liquid scintillation counting; format: ADME, organism-based; parameters: dose 5 mg/kg, dosed compound name [14C]CS-1036, route oral
# Harderian gland [2] = experiment: Drug uptake in albino F344/DuCrlCrlj rat harderian gland assessed as ng equivalent of CS-1036 at 5 mg/kg, po after 1 hr by liquid scintillation counting; format: ADME, organism-based; parameters: dose 5 mg/kg, dosed compound name [14C]CS-1036, route oral
# Lung [3] = experiment: Drug uptake in albino F344/DuCrlCrlj rat lung at 5 mg/kg, po after 1 hr by liquid scintillation counting; format: ADME, organism-based; parameters: dose 5 mg/kg, dosed compound name [14C]CS-1036, route oral
# [4] = Drug uptake in albino F344/DuCrlCrlj rat bone marrow at 5 mg/kg, po after 72 hrs by liquid scintillation counting; format: ADME, organism-based; parameters: dose 5 mg/kg, dosed compound name [14C]CS-1036, route oral
# Heart = experiment: Drug uptake in albino F344/DuCrlCrlj rat heart assessed as ng equivalent of CS-1036 at 5 mg/kg, po after 168 hrs by liquid scintillation counting; format: ADME, organism-based; parameters: dose 5 mg/kg, dosed compound name [14C]CS-1036, route oral
# Large intestine = experiment: Drug uptake in albino F344/DuCrlCrlj rat large intestine assessed as ng equivalent of CS-1036 at 5 mg/kg, po after 8 hrs by liquid scintillation counting; format: ADME, organism-based; parameters: dose 5 mg/kg, dosed compound name [14C]CS-1036, route oral
# Zone of skin = experiment: Drug uptake in albino F344/DuCrlCrlj rat skin at 5 mg/kg, po after 4 hrs by liquid scintillation counting; format: ADME, organism-based; parameters: dose 5 mg/kg, dosed compound name [14C]CS-1036, route oral
# Lung [5] = experiment: Drug uptake in albino F344/DuCrlCrlj rat lung assessed as ng equivalent of CS-1036 at 5 mg/kg, po after 72 hrs by liquid scintillation counting; format: ADME, organism-based; parameters: dose 5 mg/kg, dosed compound name [14C]CS-1036, route oral
# Pancreas [6] = experiment: Drug uptake in albino F344/DuCrlCrlj rat pancreas at 5 mg/kg, po after 336 hrs by liquid scintillation counting; format: ADME, organism-based; parameters: dose 5 mg/kg, dosed compound name [14C]CS-1036, route oral
# Harderian gland [7] = experiment: Drug uptake in albino F344/DuCrlCrlj rat harderian gland at 5 mg/kg, po after 72 hrs by liquid scintillation counting; format: ADME, organism-based; parameters: dose 5 mg/kg, dosed compound name [14C]CS-1036, route oral
# Lung [8] = experiment: Drug uptake in albino F344/DuCrlCrlj rat lung at 5 mg/kg, po after 72 hrs by liquid scintillation counting; format: ADME, organism-based; parameters: dose 5 mg/kg, dosed compound name [14C]CS-1036, route oral
# [9] = Drug uptake in albino F344/DuCrlCrlj rat skeletal muscle assessed as ng equivalent of CS-1036 at 5 mg/kg, po after 336 hrs by liquid scintillation counting; format: ADME, organism-based, Muscle tissue; parameters: dose 5 mg/kg, dosed compound name [14C]CS-1036, route oral
# Cerebrum [10] = experiment: Drug uptake in albino F344/DuCrlCrlj rat cerebrum at 5 mg/kg, po after 1 hr by liquid scintillation counting; format: ADME, organism-based; parameters: dose 5 mg/kg, dosed compound name [14C]CS-1036, route oral
# Method in brief: (§1)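 Single oral [14C]CS-1036 at 5 mg/kg was given to male rats (159–167 g; n = 3). Cerebrum was collected after aortic bleeding at 1, 4, 8, 24, 72, 168 or 336 h, weighed, and homogenized in 2 volumes of saline. A 0.5 ml aliquot was solubilized in Soluene-350 and counted by LSC with external-standard correction. Results are in ng equivalent/g tissue from specific activity and sample weight.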
# Kidney [11] = experiment: Drug uptake in albino F344/DuCrlCrlj rat kidney at 5 mg/kg, po after 4 hrs by liquid scintillation counting; format: ADME, organism-based; parameters: dose 5 mg/kg, dosed compound name [14C]CS-1036, route oral
# Spleen [12] = experiment: Drug uptake in albino F344/DuCrlCrlj rat spleen at 5 mg/kg, po after 336 hrs by liquid scintillation counting; format: ADME, organism-based; parameters: dose 5 mg/kg, dosed compound name [14C]CS-1036, route oral
# Liver [13] = experiment: Drug uptake in albino F344/DuCrlCrlj rat liver assessed as ng equivalent of CS-1036 at 5 mg/kg, po after 1 hr by liquid scintillation counting; format: ADME, organism-based; parameters: dose 5 mg/kg, dosed compound name [14C]CS-1036, route oral
# [14] = Drug uptake in albino F344/DuCrlCrlj rat eyeball assessed as ng equivalent of CS-1036 at 5 mg/kg, po after 4 hrs by liquid scintillation counting; format: ADME, organism-based; parameters: dose 5 mg/kg, dosed compound name [14C]CS-1036, route oral
# Spleen [15] = experiment: Drug uptake in albino F344/DuCrlCrlj rat spleen assessed as ng equivalent of CS-1036 at 5 mg/kg, po after 4 hrs by liquid scintillation counting; format: ADME, organism-based; parameters: dose 5 mg/kg, dosed compound name [14C]CS-1036, route oral
# [16] = Drug uptake in albino F344/DuCrlCrlj rat trachea assessed as ng equivalent of CS-1036 at 5 mg/kg, po after 8 hrs by liquid scintillation counting; format: ADME, organism-based; parameters: dose 5 mg/kg, dosed compound name [14C]CS-1036, route oral
# [17] = Drug uptake in albino F344/DuCrlCrlj rat eyeball at 5 mg/kg, po after 168 hrs by liquid scintillation counting; format: ADME, organism-based; parameters: dose 5 mg/kg, dosed compound name [14C]CS-1036, route oral
# Plasma [18] = experiment: Drug uptake in albino F344/DuCrlCrlj rat plasma assessed as ng equivalent of CS-1036 at 5 mg/kg, po after 24 hrs by liquid scintillation counting; format: ADME, organism-based; parameters: dose 5 mg/kg, dosed compound name [14C]CS-1036, route oral
# Small intestine = experiment: Drug uptake in albino F344/DuCrlCrlj rat small intestine assessed as ng equivalent of CS-1036 at 5 mg/kg, po after 72 hrs by liquid scintillation counting; format: ADME, organism-based; parameters: dose 5 mg/kg, dosed compound name [14C]CS-1036, route oral
# Kidney [19] = experiment: Drug uptake in albino F344/DuCrlCrlj rat kidney assessed as ng equivalent of CS-1036 at 5 mg/kg, po after 168 hrs by liquid scintillation counting; format: ADME, organism-based; parameters: dose 5 mg/kg, dosed compound name [14C]CS-1036, route oral
# Harderian gland [20] = experiment: Drug uptake in albino F344/DuCrlCrlj rat harderian gland at 5 mg/kg, po after 4 hrs by liquid scintillation counting; format: ADME, organism-based; parameters: dose 5 mg/kg, dosed compound name [14C]CS-1036, route oral
# Plasma [21] = experiment: Drug uptake in albino F344/DuCrlCrlj rat plasma at 10 mg/kg, po after 8 to 72 hrs by liquid scintillation counting; format: ADME, organism-based; parameters: dose 10 mg/kg, dosed compound name [14C]CS-1036, route oral
# [22] = Drug uptake in albino F344/DuCrlCrlj rat trachea assessed as ng equivalent of CS-1036 at 5 mg/kg, po after 1 hr by liquid scintillation counting; format: ADME, organism-based; parameters: dose 5 mg/kg, dosed compound name [14C]CS-1036, route oral
# Liver [23] = experiment: Drug uptake in albino F344/DuCrlCrlj rat liver at 5 mg/kg, po after 1 hr by liquid scintillation counting; format: ADME, organism-based; parameters: dose 5 mg/kg, dosed compound name [14C]CS-1036, route oral
# [24] = Drug uptake in albino F344/DuCrlCrlj rat testis assessed as ng equivalent of CS-1036 at 5 mg/kg, po after 168 hrs by liquid scintillation counting; format: ADME, organism-based; parameters: dose 5 mg/kg, dosed compound name [14C]CS-1036, route oral
# Lung [25] = experiment: Drug uptake in albino F344/DuCrlCrlj rat lung assessed as ng equivalent of CS-1036 at 5 mg/kg, po after 24 hrs by liquid scintillation counting; format: ADME, organism-based; parameters: dose 5 mg/kg, dosed compound name [14C]CS-1036, route oral
# Blood = experiment: Drug uptake in albino F344/DuCrlCrlj rat blood at 5 mg/kg, po after 8 hrs by liquid scintillation counting; format: ADME, organism-based; parameters: dose 5 mg/kg, dosed compound name [14C]CS-1036, route oral
# Method in brief: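 Male rats (159–167 g; n = 3) received a single oral dose of [14C]CS-1036 at 5 mg/kg. Blood was drawn from the abdominal aorta at 1, 4, 8, 24, 72, 168 and 336 h. Radioactivity was counted by LSC with external-standard efficiency correction. Results are expressed as ng equivalent/ml from the specific activity and sample volume; mean + S.D.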
# Pancreas [26] = experiment: Drug uptake in albino F344/DuCrlCrlj rat pancreas assessed as ng equivalent of CS-1036 at 5 mg/kg, po after 336 hrs by liquid scintillation counting; format: ADME, organism-based; parameters: dose 5 mg/kg, dosed compound name [14C]CS-1036, route oral
# [27] = Drug uptake in albino F344/DuCrlCrlj rat skeletal muscle at 5 mg/kg, po after 336 hrs by liquid scintillation counting; format: ADME, organism-based, Muscle tissue; parameters: dose 5 mg/kg, dosed compound name [14C]CS-1036, route oral
# [28] = Drug uptake in albino F344/DuCrlCrlj rat eyeball at 5 mg/kg, po after 24 hrs by liquid scintillation counting; format: ADME, organism-based; parameters: dose 5 mg/kg, dosed compound name [14C]CS-1036, route oral
# Cerebellum = experiment: Drug uptake in albino F344/DuCrlCrlj rat cerebellum at 5 mg/kg, po after 72 hrs by liquid scintillation counting; format: ADME, organism-based; parameters: dose 5 mg/kg, dosed compound name [14C]CS-1036, route oral
# Cerebrum [29] = experiment: Drug uptake in albino F344/DuCrlCrlj rat cerebrum assessed as ng equivalent of CS-1036 at 5 mg/kg, po after 8 hrs by liquid scintillation counting; format: ADME, organism-based; parameters: dose 5 mg/kg, dosed compound name [14C]CS-1036, route oral; method in brief: as §1
smiles,measurement,setting,value
C[C@H]1O[C@@H](O[C@H]2[C@H](O)[C@@H](O)[C@@H](O[14C@H]3[14C@H](O)[14CH2]N[14C@@H]3[14CH2]O)O[C@@H]2CO)[C@H](O)[C@@H](O)[C@@H]1O,Radiolabel recovery,Pancreas [1],52 ngequiv/g
same,Radiolabel recovery,Harderian gland [2],4.3 ngequiv/g
same,Radiolabel recovery,Lung [3],47.1 ngequiv/g
same,Radiolabel recovery,[4],98.9 ngequiv/g
same,Radiolabel recovery,Heart,5.9 ngequiv/g
same,Radiolabel recovery,Large intestine,8000 ngequiv/g
same,Radiolabel recovery,Zone of skin,33 ngequiv/g
same,Radiolabel recovery,Lung [5],5.1 ngequiv/g
same,Radiolabel recovery,Pancreas [6],25.4 ngequiv/g
same,Radiolabel recovery,Harderian gland [7],119 ngequiv/g
same,Radiolabel recovery,Lung [8],51.3 ngequiv/g
same,Radiolabel recovery,[9],3.46 ngequiv/g
same,Radiolabel recovery,Cerebrum [10],8.81 ngequiv/g
same,Radiolabel recovery,Kidney [11],383 ngequiv/g
same,Radiolabel recovery,Spleen [12],7.81 ngequiv/g
same,Radiolabel recovery,Liver [13],60 ngequiv/g
same,Radiolabel recovery,[14],4.8 ngequiv/g
same,Radiolabel recovery,Spleen [15],6.3 ngequiv/g
same,Radiolabel recovery,[16],17.8 ngequiv/g
same,Radiolabel recovery,[17],4.54 ngequiv/g
same,Radiolabel recovery,Plasma [18],6.1 ngequiv/ml
same,Radiolabel recovery,Small intestine,16.2 ngequiv/g
same,Radiolabel recovery,Kidney [19],5.4 ngequiv/g
same,Radiolabel recovery,Harderian gland [20],39.1 ngequiv/g
same,Drug uptake,Plasma [21],Active
same,Radiolabel recovery,[22],7.4 ngequiv/g
same,Radiolabel recovery,Liver [23],346 ngequiv/g
same,Radiolabel recovery,[24],3.81 ngequiv/g
same,Radiolabel recovery,Lung [25],12.8 ngequiv/g
same,Radiolabel recovery,Blood,22.1 ngequiv/ml
same,Radiolabel recovery,Pancreas [26],11.2 ngequiv/g
same,Radiolabel recovery,[27],7.04 ngequiv/g
same,Radiolabel recovery,[28],17.4 ngequiv/g
same,Radiolabel recovery,Cerebellum,9.8 ngequiv/g
same,Radiolabel recovery,Cerebrum [29],1.44 ngequiv/g
